Test results: ChEMBL document CHEMBL1122497, “A polymeric drug for treatment of inflammatory bowel disease” (1983)
Values joined by “and” are separate entries in the source; they are usually repeats but may differ in a detail not shown here. Equal values may be shown once.

Experiments:
Rattus norvegicus [1] = assay: Tested for peak serum concentration in urine after oral administered dose in rat 1; format: functional
How it was run: (§1)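 Nonfasted female Sim:(SD)fBr rats (200-300 g), acclimated 72 h in metabolism cages, got a single oral dose (20 mg polymer or 16 mg SASP) as aqueous solution or suspension. Blood, urine and feces were collected to 96 h. Samples were β-glucuronidase-treated (37 °C, 18 h), acetylated, extracted and read fluorimetrically (ex 295, em 460 nm) against N-Ac-ASA standards.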

Rattus norvegicus [2] = assay: (§2) Tested for peak serum concentration in feces after oral administered dose in rat 3; format: functional; how it was run: as §1
Cavia porcellus [3] = species on record: Cavia porcellus; assay: Tested for weight loss in guinea pig at 60 umol concentration of compound; format: functional
How it was run: (§3)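 Male Hartley guinea pigs (242-265 g), groups of 20, were gavaged twice daily with agent solutions or suspensions for 3 days. Then 5 wt % sterile degraded carrageenan was given as the sole drinking fluid, with dosing continued. Diarrhea was checked twice daily, body weight every 3 days, and necropsy done after 24 days of carrageenan.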

Cavia porcellus [4] = species on record: Cavia porcellus; assay: Tested for cecal ulceration with mortality at 60 umol concentration of compound; format: functional
How it was run: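 Male Hartley guinea pigs (242-265 g, groups of 20) gavaged twice daily with 60 µmol doses as solution or suspension for 3 days. They were then given 5 wt % sterile degraded carrageenan as sole drinking fluid while dosing continued. Diarrhoea was checked twice daily and weight every 3 days. The study ended after 24 days of carrageenan, with necropsy and blind histology scored against untreated controls (Student's t test).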

Rattus norvegicus [5] = assay: Tested for peak serum concentration in feces after mean oral administered dose in rat; format: functional; how it was run: as §1
Rattus norvegicus [6] = assay: Tested for peak serum concentration in urine after oral administered dose in rat 3; format: functional; how it was run: as §1
Rattus norvegicus [7] = assay: Tested for peak serum concentration in feces after oral administered dose in rat 2; format: functional; how it was run: as §1
Rattus norvegicus [8] = assay: Tested for total administered dose in rat 2; format: functional; how it was run: as §1
Rattus norvegicus [9] = assay: Tested for peak serum concentration in urine after oral administered dose in rat 2; format: functional; how it was run: as §1
Cavia porcellus [10] = species on record: Cavia porcellus; assay: Tested for cecal ulceration in necropsy at 60 umol concentration of compound; format: functional; how it was run: as §3
Cavia porcellus [11] = species on record: Cavia porcellus; assay: Tested for mean score after quantitative histological evaluation result in guinea pig; format: functional; design: scale not given here
How it was run: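 Carrageenan colitis in male Hartley guinea pigs: 3 days of twice-daily gavage, then 5 wt % degraded carrageenan drinking water for 24 days with dosing continued. All animals, including early deaths, were scored histologically, reviewed blind by two evaluators. Total points per group were averaged and compared with untreated controls by Student's t test.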

Rattus norvegicus [12] = assay: Tested for peak serum concentration in urine after mean oral administered dose in rat; format: functional; how it was run: as §1
Rattus norvegicus [13] = assay: Tested for total administered dose in rat 1; format: functional; how it was run: as §1
Cavia porcellus [14] = species on record: Cavia porcellus; assay: Tested for cecal ulceration in diarrhea at 60 umol concentration of compound; format: functional; how it was run: as §3
Rattus norvegicus [15] = assay: as §2; format: functional; how it was run: as §1; remark: listed apart in the source
Rattus norvegicus [16] = assay: Tested for peak serum concentration in feces after oral administered dose in rat 1; format: functional; how it was run: as §1
Rattus norvegicus [17] = species on record: Rattus norvegicus; assay: Tested for peak serum concentration in rat 6; format: functional, organism-based; how it was run: as §1
Rattus norvegicus [18] = species on record: Rattus norvegicus; assay: Tested for peak serum concentration in rat 4; format: functional, organism-based; how it was run: as §1
Rattus norvegicus [19] = species on record: Rattus norvegicus; assay: Tested for peak serum concentration in rat; format: functional, organism-based; how it was run: as §1
Rattus norvegicus [20] = species on record: Rattus norvegicus; assay: Tested for peak serum concentration in rat 5; format: functional, organism-based; how it was run: as §1
Rattus norvegicus [21] = assay: Tested for total administered dose in rat 4; format: functional
How it was run: (§4)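 Nonfasted female Sim:(SD)fBr rats (200-300 g), acclimated 72 h to metabolism cages, got one oral dose as aqueous solution or suspension. Blood, urine and feces were collected to 96 h. Samples were hydrolysed with β-glucuronidase (pH 6.9, 37 °C, 18 h), acetylated, extracted with 4-methyl-2-pentanone and back-extracted into pH 6.0 buffer. Total 5-ASA plus metabolites were read fluorimetrically (ex 295, em 460 nm) against N-Ac-ASA standards.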

Rattus norvegicus [22] = assay: Tested for peak serum concentration in urine after oral administered dose in rat 6; format: functional; how it was run: as §1
Rattus norvegicus [23] = assay: Tested for peak serum concentration in urine after oral administered dose in rat 4; format: functional; how it was run: as §1
Rattus norvegicus [24] = assay: Tested for peak serum concentration in urine after oral administered dose in rat 5; format: functional; how it was run: as §1
Rattus norvegicus [25] = assay: Tested for total administered dose in rat 5; format: functional; how it was run: as §1
Rattus norvegicus [26] = assay: Tested for peak serum concentration in feces after oral administered dose in rat 5; format: functional; how it was run: as §4
Rattus norvegicus [27] = assay: (§5) Tested for peak serum concentration in feces after oral administered dose in rat 6; format: functional; how it was run: as §4
Rattus norvegicus [28] = assay: as §5; format: functional; how it was run: as §1; remark: listed apart in the source
Rattus norvegicus [29] = assay: Tested for peak serum concentration in feces after oral administered dose in rat 4; format: functional; how it was run: as §1

Compound | Weight loss (Cavia porcellus [3]) [g] | Incidence (Cavia porcellus [4]) [%] | Percent of oral dose recovered in feces (Rattus norvegicus [5]) | Incidence (Cavia porcellus [10]) [%] | Mean score (Cavia porcellus [11]) | Dose (Rattus norvegicus [12]) [%] | Incidence (Cavia porcellus [14]) [%] | also measured
O=C([O-])c1cc(/N=N/c2ccc(S(=O)(=O)Nc3ccccn3)cc2)ccc1O.[Na+] [POLYMER OF SULFASALAZINE] | 37 | 25 | 12.3% and 20.2% | 85 | 2.16 | 8 | 85 | Dose (Rattus norvegicus [1]): 6.7%; Dose (Rattus norvegicus [2]): 29.7%; Dose (Rattus norvegicus [6]): 7.7%; Dose (Rattus norvegicus [7]): 9.4%; Dose (Rattus norvegicus [8]): 18.9%; Dose (Rattus norvegicus [9]): 9.5%; Dose (Rattus norvegicus [13]): 12%; Dose (Rattus norvegicus [15]): 22%; Dose (Rattus norvegicus [16]): 5.3%
O=C(O)c1cc(/N=N/c2ccc(S(=O)(=O)Nc3ccccn3)cc2)ccc1O | – | – | – | – | – | – | – | Concentration (Rattus norvegicus [17]): 4.8 nM ml-1; Concentration (Rattus norvegicus [18]): 7.9 nM ml-1; Concentration (Rattus norvegicus [19]): 2.5 nM ml-1 and 5.6 nM ml-1; Concentration (Rattus norvegicus [20]): 4 nM ml-1
Nc1ccc(S(=O)(=O)Nc2ccccn2)cc1 [SULFAPYRIDINE] | 17 | 15 | – | 90 | 3.11 | – | 80 | –
O=C(O)c1cc(/N=N/c2ccc(S(=O)(=O)Nc3ccccn3)cc2)ccc1O [SULFASALAZINE] | 44 | 40 | 11% and 14.7% | 90 | 2.68 | 3.7 | 100 | Dose (Rattus norvegicus [21]): 10.7%; Dose (Rattus norvegicus [22]): 5%; Dose (Rattus norvegicus [23]): 3%; Dose (Rattus norvegicus [24]): 3.2%; Dose (Rattus norvegicus [25]): 17.2%; Dose (Rattus norvegicus [26]): 14%; Dose (Rattus norvegicus [27]): 11.4%; Dose (Rattus norvegicus [28]): 16.4%; Dose (Rattus norvegicus [29]): 7.7%
Nc1ccc(O)c(C(=O)O)c1 [MESALAMINE] | 12 | 28 | – | 83 | 2.4 | – | 83 | –
